Experimental data reported in ChEMBL document CHEMBL1134384, “Development of new carboxylic acid-based MMP inhibitors derived from functionalized propargylglycines” (J Med Chem, 2001).
Converted amounts (≈) assume the structure as drawn.

Key:
Collagenase 3 [1] = biological target: T1, Collagenase 3 (Homo sapiens, UniProt P45452); assay: Inhibitory activity against human matrix metalloprotease-13 in quenched fluorescence assay at pH 7.4
Interstitial collagenase = biological target: T2, Interstitial collagenase (Homo sapiens, UniProt P03956); assay: Inhibitory activity against human matrix metalloprotease-1 in quenched fluorescence assay at […]
T2 sequence (P03956 whole entry): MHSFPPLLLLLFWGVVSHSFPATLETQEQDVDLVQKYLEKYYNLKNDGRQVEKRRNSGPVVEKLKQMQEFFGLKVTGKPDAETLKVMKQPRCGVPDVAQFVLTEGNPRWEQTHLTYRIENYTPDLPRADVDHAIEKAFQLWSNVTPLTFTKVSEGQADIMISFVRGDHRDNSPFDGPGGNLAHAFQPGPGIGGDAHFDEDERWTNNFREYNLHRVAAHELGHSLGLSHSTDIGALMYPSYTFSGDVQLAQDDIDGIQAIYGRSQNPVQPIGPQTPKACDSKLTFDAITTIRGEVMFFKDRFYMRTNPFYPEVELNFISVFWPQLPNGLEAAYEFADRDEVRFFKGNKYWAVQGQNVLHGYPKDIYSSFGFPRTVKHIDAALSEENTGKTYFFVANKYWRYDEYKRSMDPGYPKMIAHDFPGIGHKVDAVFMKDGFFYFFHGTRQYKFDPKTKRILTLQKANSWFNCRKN
Procedure, shortened: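 Quenched fluorescence assay using truncated human recombinant enzymes expressed in E. coli, at final concentrations of 8 nM for MMP-1 and 16 nM for MMP-3. Substrate was Mca-Pro-Leu-Gly-Leu-Dpa-Ala-Arg-NH₂ at 4 μM, at 25 °C, in 50 mM Tris pH 7.5, 0.2 M NaCl, 5 mM CaCl₂, 0.02% Brij-35. Fluorescence (ex 328/em 393 nm) was read kinetically for 30 min. Eight inhibitor concentrations were tested and IC50 was fitted from Vi/V0.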

[2] = biological target: 72 kDa type IV collagenase (Homo sapiens, UniProt P08253); assay: Inhibitory activity against matrix metalloprotease-2 (MMP-2) in quenched fluorescence assay at […]
Procedure, shortened: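 Full-length human recombinant proMMP-2 from CHO cells was activated with 1 mM APMA for 45 min and used at 1 nM final. Cleavage of 4 μM Mca-Pro-Leu-Gly-Leu-Dpa-Ala-Arg-NH₂ was followed at 25 °C in Tris pH 7.5/NaCl/CaCl₂/Brij-35 buffer, with fluorescence read kinetically for 30 min. IC50 came from 8 inhibitor concentrations.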

Stromelysin-1 = Stromelysin-1 (Homo sapiens, UniProt P08254); assay: Inhibitory activity against human matrix metalloprotease-3 (MMP-3) ([…])
[3] = Solubility was determined at a pH of […]; format: physicochemical; settings: pH 7
[4] = Bioavailability in rat (fasted) using cassette dosing; format: ADME, organism-based; settings: in vivo
Procedure, shortened: (§1)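 Fasted rats (n = 3/4) received cassette doses of 4–5 compounds per experiment at 1–5 mg/kg of each inhibitor. Each study included a control compound previously characterized in a single-compound experiment, to validate the data set and detect problems such as saturation of elimination.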

[5] = Half life was determined in fasted rats using cassette dosing technique.; format: ADME, organism-based; settings: rat, in vivo; procedure, shortened: as §1
Collagenase 3 [6] = biological target: T1, Collagenase 3; assay: Inhibition of human matrix metalloprotease-13 at pH 7.4

72 kDa type IV collagenase, sequence (P08253 whole entry): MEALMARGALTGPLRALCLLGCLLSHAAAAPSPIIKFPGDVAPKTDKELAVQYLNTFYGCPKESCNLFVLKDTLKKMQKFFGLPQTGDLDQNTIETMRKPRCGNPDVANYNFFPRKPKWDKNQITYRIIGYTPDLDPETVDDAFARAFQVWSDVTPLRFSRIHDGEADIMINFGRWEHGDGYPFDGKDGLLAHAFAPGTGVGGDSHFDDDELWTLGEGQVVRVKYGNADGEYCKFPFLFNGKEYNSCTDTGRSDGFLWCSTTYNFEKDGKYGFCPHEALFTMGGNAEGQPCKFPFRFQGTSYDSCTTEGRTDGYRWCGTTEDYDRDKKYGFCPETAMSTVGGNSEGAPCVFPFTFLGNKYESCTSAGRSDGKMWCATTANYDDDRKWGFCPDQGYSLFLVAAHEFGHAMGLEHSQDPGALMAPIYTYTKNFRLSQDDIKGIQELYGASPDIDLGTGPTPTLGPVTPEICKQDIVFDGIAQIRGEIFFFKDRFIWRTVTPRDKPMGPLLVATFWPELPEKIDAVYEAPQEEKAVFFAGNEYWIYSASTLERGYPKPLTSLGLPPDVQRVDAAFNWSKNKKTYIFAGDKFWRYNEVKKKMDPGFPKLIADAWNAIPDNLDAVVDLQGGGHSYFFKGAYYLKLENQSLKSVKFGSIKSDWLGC
Stromelysin-1, sequence (P08254 whole entry): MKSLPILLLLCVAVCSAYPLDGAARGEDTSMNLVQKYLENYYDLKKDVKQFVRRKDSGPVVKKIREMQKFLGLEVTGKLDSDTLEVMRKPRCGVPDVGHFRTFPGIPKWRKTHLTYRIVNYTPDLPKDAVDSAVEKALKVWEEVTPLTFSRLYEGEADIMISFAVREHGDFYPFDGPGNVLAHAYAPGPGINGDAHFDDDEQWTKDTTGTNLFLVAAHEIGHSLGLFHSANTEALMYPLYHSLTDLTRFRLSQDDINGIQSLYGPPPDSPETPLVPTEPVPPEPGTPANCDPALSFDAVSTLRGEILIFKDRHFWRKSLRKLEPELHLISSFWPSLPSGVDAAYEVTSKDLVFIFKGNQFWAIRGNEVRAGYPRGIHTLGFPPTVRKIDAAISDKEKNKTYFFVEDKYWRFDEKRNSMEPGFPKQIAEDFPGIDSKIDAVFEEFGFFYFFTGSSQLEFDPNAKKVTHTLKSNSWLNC

SMILES | IC50 (Collagenase 3 [1]) | IC50 (Interstitial collagenase) | IC50 [2] | IC50 (Stromelysin-1) | solubility [3] | bioavailability [4] | half-life [5] | IC50 (Collagenase 3 [6])
COc1ccc(-c2ccc(S(=O)(=O)NC(C(=O)O)[C@@H](C#Cc3ccccc3)OCc3ccccc3)cc2)cc1 (some centres not stated) | 0.014 µM | > 10 µM | 0.008 µM | 4.27 µM | – | – | – | –
COc1ccc(C#Cc2ccc(S(=O)(=O)NC(CC#CCN3CCOCC3)C(=O)O)cc2)cc1 (configuration not stated) | – | – | 0.028 µM | 6.6 µM | 151000 µg/mL (≈ 313000 µM) | 12% | 3.6 h | –
O=C(O)C(CC#Cc1ccccc1)NS(=O)(=O)c1ccc(/N=N/c2ccccc2)cc1 (configuration not stated) | – | – | 0.087 µM | 16.3 µM | – | – | – | –
COCCOc1ccc(-c2ccc(S(=O)(=O)NC(CC#Cc3ccccc3)C(=O)O)cc2)cc1 (configuration not stated) | 0.05 µM | > 10 µM | 0.026 µM | 2.43 µM | – | – | – | –
COc1ccc(-c2ccc(S(=O)(=O)NC(C(=O)O)[C@@H](C#Cc3ccccc3)OC)cc2)cc1 (some centres not stated) | 0.081 µM | 4.2 µM | 0.031 µM | 3.7 µM | – | – | – | –
COc1ccc(C(=O)Nc2ccc(S(=O)(=O)NC(CC#CCOc3ccccc3)C(=O)O)cc2)cc1 (configuration not stated) | 0.226 µM | > 10 µM | 0.009 µM | 3.92 µM | 410 µg/mL (≈ 806 µM) | – | – | –
COCC#CCC(NS(=O)(=O)c1ccc(NC(=O)c2ccc(Br)cc2)cc1)C(=O)O (configuration not stated) | 0.27 µM | > 10 µM | 0.006 µM | 8.62 µM | – | – | – | –
CSc1ccc(-c2ccc(S(=O)(=O)NC(CC#CCN3CCOCC3)C(=O)O)cc2)cc1 (configuration not stated) | – | 11.5 µM | 0.024 µM | 5.06 µM | – | – | – | –
COc1ccc(-c2ccc(S(=O)(=O)NC(CC#Cc3ccccc3)C(=O)O)cc2)cc1 (configuration not stated) | 0.021 µM | 2 µM | 0.012 µM | 2.28 µM | 20 µg/mL (≈ 45.9 µM) | 49% | 1.7 h | –
COc1ccc(C#Cc2ccc(S(=O)(=O)NC(CC#Cc3ccccc3)C(=O)O)s2)cc1 (configuration not stated) | – | – | 0.046 µM | 10.1 µM | – | – | – | 0.145 µM
O=C(O)C(CC#Cc1ccccc1)NS(=O)(=O)c1ccc(-c2ccc(F)cc2)cc1 (configuration not stated) | 0.231 µM | 5.6 µM | 0.175 µM | 8.9 µM | – | – | – | –
O=C(O)C(CC#CCOc1ccccc1)NS(=O)(=O)c1ccc(-c2ccc(Br)cc2)cc1 (configuration not stated) | 0.254 µM | > 10 µM | 0.023 µM | 1.81 µM | – | – | – | –
COc1ccc(-c2ccc(S(=O)(=O)NC(CC#Cc3cccc(N4CCOCC4)c3)C(=O)O)cc2)cc1 (configuration not stated) | 0.024 µM | 3.66 µM | 0.016 µM | 3.52 µM | 580 µg/mL (≈ 1110 µM) | 7% | 0.1 h | –
CCCCOc1ccc(S(=O)(=O)NC(CC#Cc2ccccc2)C(=O)O)cc1 (configuration not stated) | 2.04 µM | – | – | 15.4 µM | – | – | – | –
COc1ccc(S(=O)(=O)c2csc(S(=O)(=O)NC(CC#Cc3ccccc3)C(=O)O)c2)cc1 (configuration not stated) | > 10 µM | > 10 µM | > 10 µM | > 10 µM | – | – | – | –
COc1ccc(C#Cc2ccc(S(=O)(=O)NC(CC#Cc3ccccc3)C(=O)O)cc2)cc1 (configuration not stated) | 0.035 µM | > 10 µM | 0.009 µM | 4.36 µM | 20 µg/mL (≈ 43.5 µM) | 26% | 0.7 h | –
COCC#CCC(NS(=O)(=O)c1ccc(-c2ccc(OC)cc2)cc1)C(=O)O (configuration not stated) | 0.076 µM | 6.15 µM | 0.02 µM | – | 5800 µg/mL (≈ 14400 µM) | – | – | –
COc1ccc(S(=O)(=O)c2ccc(S(=O)(=O)NC(CC#Cc3ccccc3)C(=O)O)s2)cc1 (configuration not stated) | > 10 µM | > 10 µM | > 10 µM | > 10 µM | – | – | – | –
COc1ccc(-c2ccc(S(=O)(=O)NC(CC#CCN3CCN(C(=O)OC(C)(C)C)CC3)C(=O)O)cc2)cc1 (configuration not stated) | – | > 10 µM | 0.661 µM | > 10 µM | – | – | – | –
COCCOCOCC#CCC(NS(=O)(=O)c1ccc(-c2ccc(OC)cc2)cc1)C(=O)O (configuration not stated) | 0.088 µM | 6.51 µM | 0.033 µM | 2.34 µM | – | – | – | –
COc1ccc(-c2ccc(S(=O)(=O)NC(CC#Cc3ccccc3)C(=O)O)s2)cc1 (configuration not stated) | – | 3.25 µM | 0.02 µM | 1.32 µM | 30 µg/mL (≈ 67.9 µM) | – | – | –
O=C(O)C(CC#Cc1ccccc1)NS(=O)(=O)c1ccc(Oc2ccccc2)cc1 (configuration not stated) | 2.15 µM | > 10 µM | 1.48 µM | 4.56 µM | – | – | – | –
